Results from ChEMBL document CHEMBL1139282, “6-Bicycloaryl substituted (S)- and (R)-5,6-dihydro-2H-pyran-2-ones: asymmetric synthesis, and anti-proliferative properties” (Bioorg Med Chem, 2009).

Legend:
Format in all cases: functional, cell-based
PC-3 [1] = test: Cytotoxicity against human PC3 cells after 48 hrs by MTT assay; conditions: PC-3, 48 h
In short: (§1)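 PC-3 kept in DMEM with 5% FBS, MCF-7 in RPMI-1640 with 15% FBS, both used at passages 10-20. Seeded at 1×10^4 cells/well, attached 24 h, then treated 48 h at 0.01-50 µM with final 1% DMSO, in triplicate. Wells PBS-washed, diluted MTT stock (1:10) added for 3.5 h, plates centrifuged before formazan read-out.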

MCF7 [2] = test: Cytotoxicity against human MCF7 cells after 48 hrs by MTT assay; conditions: MCF7, 48 h; in short: as §1
PC-3 [3] = test: Cytotoxicity against human PC3 cells after 72 hrs by MTT assay; conditions: PC-3, 72 h
In short: (§2)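 ATCC-sourced lines grown at 37 °C, 5% CO2 in RPMI-1640 or DMEM with 5-10% FBS plus penicillin/streptomycin. Cells exposed to a range of doses for 72 h at 37 °C. MTT added, medium removed 4 h later, formazan dissolved in DMSO and read at 570-690 nm. IC50 from three independent assays, two wells each, via % viability.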

DU-145 = test: Cytotoxicity against human DU145 cells after 72 hrs by MTT assay; conditions: DU-145, 72 h; in short: as §2
MCF7 [4] = test: Cytotoxicity against human MCF7 cells after 72 hrs by MTT assay; conditions: MCF7, 72 h; in short: as §2
LNCaP = test: Cytotoxicity against human LNCAP cells after 72 hrs by MTT assay; in short: as §2

Structure (SMILES)	IC50 (PC-3 [1])	IC50 (MCF7 [2])	IC50 (PC-3 [3])	IC50 (DU-145)	IC50 (MCF7 [4])	IC50 (LNCaP)
O=C1C=CC[C@H](c2cnc3ccccc3c2)O1	2.5 µM	3.2 µM	–	–	–	–
O=C1C=CC[C@H](c2cccc(Oc3ccccc3)c2)O1	11 µM	> 50 µM	–	–	–	–
C=CC[C@@H](OC(=O)C=C)c1cccc(Oc2ccccc2)c1	> 50 µM	> 50 µM	–	–	–	–
C=CC[C@@H](OC(=O)C=C)c1c(C)ccc2ccccc12	8.8 µM	10.4 µM	–	–	–	–
Cc1ccc([C@H]2CC=CC(=O)O2)c2ccccc12	0.05 µM	0.44 µM	–	–	–	–
O=C1C=CC[C@H](c2ccc3ccccc3c2)O1	–	–	3 µM	12 µM	19 µM	11 µM
Cc1ccc2ccccc2c1[C@H]1CC=CC(=O)O1	0.13 µM	2.6 µM	–	–	–	–
O=C1C=CC[C@H](c2ccnc3ccccc23)O1	9.8 µM	32.5 µM	–	–	–	–
O=C1C=CC[C@H](/C=C/c2ccccc2)O1 [GONIOTHALAMIN]	–	–	4 µM	19 µM	28 µM	12 µM
C=CC[C@@H](OC(=O)C=C)c1ccnc2ccccc12	15 µM	13.2 µM	–	–	–	–
C=CC[C@@H](OC(=O)C=C)c1cccc2ccccc12	22.9 µM	> 50 µM	–	–	–	–
O=C1C=CC[C@H](c2cccc3ccccc23)O1	0.8 µM	2.6 µM	–	–	–	–
O=C1C=CC[C@@H](c2ccc3ccccc3c2)O1	–	–	12 µM	28 µM	37 µM	15 µM
C=CC[C@@H](OC(=O)C=C)c1ccc(C)c2ccccc12	45 µM	33.1 µM	–	–	–	–
C=CC[C@@H](OC(=O)C=C)c1cnc2ccccc2c1	16.3 µM	28.8 µM	–	–	–	–
